This is a sample that favours compounds with a hit; in the whole collection about 3.5% have one here.
RGS4 block = RGS4 inhibitors, primary screen, cell-based, HEK293 M3R inducible RGS4, calcium flux. Fluo-4 calcium flux; active compounds read high; triggered by carbachol at its EC20. B-score at 10 µM. 310,000 tested, 0.45% active. AID 463165, 2010;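 active means B-score, a plate-corrected calcium signal, over three deviations above library mean, with baseline fluorescence within five deviations of library mean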;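 further: RGS4 expression induced by doxycycline in cells with stable M3 receptor; B-score is computed from the integrated fluorescence ratio over baseline after carbachol; higher B-score means a larger calcium signal and so more RGS4 inhibition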
Target sequence (P49798 whole entry, looked up): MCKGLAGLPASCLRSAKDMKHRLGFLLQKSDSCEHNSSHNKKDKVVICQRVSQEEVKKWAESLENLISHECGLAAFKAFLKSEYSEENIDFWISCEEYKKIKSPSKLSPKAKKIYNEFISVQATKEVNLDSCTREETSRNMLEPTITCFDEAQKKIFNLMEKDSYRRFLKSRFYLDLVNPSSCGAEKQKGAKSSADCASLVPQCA
RGS4 act = RGS4 potentiators or activators, primary screen, cell-based, HEK293 M3R inducible RGS4, calcium flux. carbachol calcium flux Fluo4; active compounds read low. B-score at 10 µM. 310,000 tested, 0.92% active. AID 463111, 2010;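 active means B-score of the integrated calcium signal more than 4 SD below the library mean, with starting fluorescence not abnormally high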;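 further: negative B-score means reduced calcium response which marks RGS4 activation or potentiation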
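Assay system: Inducible-RGS4 HEK293 cells carrying M3 receptor | Schedule: Compound preincubation 20 min at room temperature before agonist | Signal: Kinetic calcium fluorescence imaging with Fluo4-AM dye, 2 µM | Read-out basis: B score from integrated fluorescence ratio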
MrgX1 ag = agonists of human MrgX1 receptor, primary screen, HEK293 cells, Fluo-4 calcium flux; Mas-related G-protein coupled receptor member X1 (Homo sapiens), Q96LB2; Fluo-4 calcium fluorescence, agonist mode; active compounds read high; B-score at 10 µM; 310,000 tested, 0.44% active;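 active means calcium response B-score plate-corrected fluorescence ratio at least 3 library SD, with starting fluorescence B-score inside 5 SD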
Target sequence (Q96LB2 whole entry, looked up): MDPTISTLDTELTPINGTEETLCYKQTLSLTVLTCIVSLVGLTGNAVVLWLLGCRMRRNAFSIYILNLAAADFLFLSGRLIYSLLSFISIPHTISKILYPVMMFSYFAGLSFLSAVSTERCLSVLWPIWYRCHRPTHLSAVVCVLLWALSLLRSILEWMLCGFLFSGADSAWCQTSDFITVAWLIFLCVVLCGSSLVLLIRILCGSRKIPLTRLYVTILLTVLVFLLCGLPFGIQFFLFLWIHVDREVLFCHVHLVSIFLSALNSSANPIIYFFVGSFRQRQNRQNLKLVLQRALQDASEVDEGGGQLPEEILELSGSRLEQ
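Test system: HEK293 cells stably expressing human MrgX1 receptor; Input: fifteen thousand cells per well; Dosing: compound delivered in addition one of three; Schedule: overnight seeding, then 1 h dark dye loading; Technique: Fluo-4 NW calcium fluorescence; Measure: B-scored fluorescence response ratio; Controls: positive and negative controls per plate.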
MrgX1 antag = antagonists of human MrgX1 receptor, primary screen, HEK293 cells, Fluo-4 calcium flux | BAM8-22 antagonism; active compounds read low | B-score at 10 µM | 310,000 tested, 1.3% active;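 active means calcium-response B-score plate-corrected more than 3 library SD below zero, starting fluorescence within 5 deviations, no agonist response on first addition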;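 further: peak minus trough fluorescence over baseline after final BAM8-22 challenge near maximal dose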
MrgX1 PAM = positive allosteric modulators of MrgX1, primary screen, HEK293 cells, Fluo-4 calcium flux. FDSS; active compounds read high. Mas-related G-protein coupled receptor member X1 (Homo sapiens), Q96LB2. 310,000 tested, 0.63% active. B-score at 10 µM. AID 588675, 2011;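 active means plate-corrected calcium response at least 3 library SD above typical, normal starting fluorescence, not activating the receptor alone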;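 further: compound read alongside a low EC10 to EC30 dose of BAM8-22 agonist; peak minus trough fluorescence over baseline measured at the second addition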
Starred values were filed as active, the others as inactive; i = inactive; . = not tested or not shown.

SMILES	RGS4 block	RGS4 act	MrgX1 ag	MrgX1 antag	MrgX1 PAM
Cc1ccc(-n2sc3ccccc3c2=O)cc1S(=O)(=O)N1CCCCC1	i	i	i	i	i
Cc1nn(Cc2ccc(Cl)cc2)c(C)c1NC(=O)CSc1n[nH]c(C)c1[N+](=O)[O-]	i	i	i	-4.8*	i
Oc1c(C=Nc2ccc(Cl)cn2)sc2ccccc12	i	i	i	i	i
CCOc1ccccc1NCc1nnc(-c2ccccc2)o1	i	-7.5*	i	i	i
CCOc1ccc(NC(=O)CN(C)C(=O)c2sc3ccccc3c2Cl)cc1OCC	i	i	i	i	i
CC1CN(C(=O)CCC(=O)N2CCCCC2)c2ccccc2O1 (configuration not stated)	i	i	i	i	i
Cc1cc(C)cc(-n2c(C)cc(/C=N/NC(=O)c3cccc([N+](=O)[O-])c3C)c2C)c1	i	-7.3*	i	i	i
Cc1ccc2cc(/C=N/NC(=O)c3ccc(F)cc3)c(Cl)nc2c1	i	i	i	i	i
Cc1ccc(C(=O)N/C(=C/c2ccc(-c3ccc([N+](=O)[O-])cc3)o2)C(=O)NCCCN(C)C)cc1	i	i	45*	i	i
COc1ccc(C2=NN(c3nc(C(=O)O)cs3)C(O)(C(F)(F)F)C2)c(OC)c1 (configuration not stated)	i	i	i	-6.5*	i
CN1CCN(CC(=O)Nc2ccc(OC(F)(F)F)cc2)CC1	i	i	i	i	i
O=C(O)CCC(NC(=O)C1CCCN1C(=O)OCc1ccccc1)C(=O)O (configuration not stated)	i	i	i	-6.4*	i
COC(=O)CS(=O)(=O)c1ccsc1C(=O)Nc1ccc(F)c(F)c1	i	i	i	i	i
CCOc1ccc(NC(=O)CN(C)C(=O)c2ccc3nc(CC)c(CC)nc3c2)cc1OCC	i	i	i	i	7.5*
Cc1ccc(SCC(=O)OCC(=O)N(C)CC(=O)Nc2ccc(F)cc2)cc1C	i	i	48*	i	i
COc1ccc(S(=O)(=O)Nc2ccccc2)cc1	i	i	i	i	i
Cc1cccc(OCc2nc(C#N)c(N3CCCC3)o2)c1	i	i	i	i	i
c1ccc(OCCCN2CCCC2)cc1	i	i	i	i	i
COc1ccc(OC)c(S(=O)(=O)N/N=C\c2cn(CC(N)=O)c3ccccc23)c1	i	i	i	i	i
C=CC[n+]1c(-c2ccc(Cl)cc2Cl)csc1Nc1ccc(NC(C)=O)cc1	i	-7*	i	i	i
O=C(O)CC1SC(N/N=C/c2ccc(Br)cc2)NC1=O (configuration not stated)	i	i	i	-5.7*	i
COc1ccc(/C=C/C(=O)Nc2sc3c(c2C(=O)NCc2cccnc2)CCCC3)cc1	i	-8.7*	i	i	i
COCCCNC(=O)c1cccn2c(=O)c3cc4ccccc4cc3nc12	i	i	i	-8.5*	i
CCN(CC)CCOC(=O)c1ccc(NC(=O)/C=C/c2cccs2)cc1	i	-7.1*	i	i	i
Cc1cccc(NC(=S)NNC(=O)COc2ccc(Cl)cc2Cl)c1	i	i	i	i	10*
SMILES	RGS4 block	RGS4 act	MrgX1 ag	MrgX1 antag	MrgX1 PAM
COC1=C(Nc2ccc(C)cc2)C(=O)c2ccccc2C1=O	i	i	i	i	17*
CCOC(=O)C(C)/C(C)=N\Nc1ccc([N+](=O)[O-])cc1[N+](=O)[O-] (configuration not stated)	i	i	i	i	i
CCc1ccc(CN2CCC(Oc3ccc(C(=O)N4CCCC4)cc3)CC2)cc1	i	i	i	i	i
O=C(COC(=O)c1ccc(Cl)nc1)Nc1ccccc1OC(F)F	i	i	i	i	i
CC[N+](CC)(CC)CCOc1ccc(/C=C/c2ccccc2)cc1	.	.	i	-5.1*	i
O=C(OC(C(=O)NC1CCCCC1)c1ccc(C(F)(F)F)cc1)c1ccco1 (configuration not stated)	i	i	i	i	i
Cc1ccc(C(=O)NNC(=S)NC(=O)c2ccccc2)cc1	i	i	139*	i	i
Cc1cc(C)cc(-n2c(C)cc(/C=N\NC(=O)COc3cccc4cccnc34)c2C)c1	i	-8.7*	i	i	i
COc1ccc(Cl)cc1C(=O)NNC(=S)NC(=O)c1cc(-c2ccc(Cl)cc2)nc2ccccc12	i	-8.4*	i	-7.3*	i
CCOC(=O)c1cccc(N/C=C/C(=O)c2ccc(OC)c(OC)c2)c1	i	-8.3*	i	i	i
Cc1ccc(-c2n[nH]c(=S)n2/N=C/c2c(C)[nH]n(-c3ccccc3)c2=O)cc1	i	i	i	i	i
COC(=O)c1ccc(CN(C(C)=O)c2ccccc2)o1	i	-7.3*	i	i	i
CC1CC1C(=O)OCC(=O)NNC(=O)COc1ccc(Br)cc1 (configuration not stated)	i	i	i	-6.5*	i
Clc1ccc(OCc2nnc(SCc3nnc(-c4ccccc4)o3)o2)c(Cl)c1	i	-9.7*	i	i	i
CN(C(=O)COC(=O)CCC(=O)c1ccc(Cl)cc1)c1c(N)n(Cc2ccccc2)c(=O)[nH]c1=O	i	i	i	i	i
Cc1ccc(S(=O)(=O)N[C@H](C(=O)Oc2ccc3c(C(F)(F)F)cc(=O)oc3c2)c2ccccc2)cc1	i	i	29*	i	i
Cn1c(=O)c(C(=O)NNC(=O)c2ccccc2Br)c(O)c2ccccc21	i	i	i	i	8.4*
CC(C)c1ccc(N2C=Nc3ccc(C(C)C)cc3C2)cc1	i	-7.5*	i	i	i
CCOC(=O)C1CCCN(C(=O)C(C)Oc2ccc(Cl)cc2Cl)C1 (configuration not stated)	i	i	i	i	i
COc1ccc(N2C(=O)[C@@H]3[C@H](C2=O)[C@H]2c4ccccc4C=CN2[C@@H]3C(=O)Nc2ccccc2)cc1	.	.	i	-7.1*	i
C=C(NC(=O)C(=C)NC(=O)c1csc(C2=NC3c4csc(n4)C4NC(=O)c5csc(n5)C([C@@](C)(O)C(C)O)NC(=O)C5CSC(=N5)/C(=C\C)NC(=O)C(C(C)O)NC(=O)c5csc(n5)[C@]3(CC2)NC(=O)C(C)NC(=O)C(=C)NC(=O)C(C)NC(=O)C(C(C)CC)NC2C=Cc3c(C(C)O)cc(nc3C2O)C(=O)OC4C)n1)C(N)=O (some centres not stated)	.	.	i	i	i
CCCCn1c(NC(=O)c2ccc(F)cc2)c(C#N)c2nc3ccccc3nc21	i	i	54*	i	i
CC(NC(=O)CCNS(=O)(=O)c1cccc2nonc12)c1ccccc1 (configuration not stated)	i	i	i	i	i
